# Source: ChEMBL document CHEMBL6078622, “Enhancing outer membrane permeability of tetracycline antibiotics in P. aeruginosa using TOB-CIP conjugates” (RSC Med Chem, 2024)
# Activity calls are given as the source filed them. The rule behind the calls is not given here.
# Experiments:
# Pseudomonas aeruginosa [1] = experiment: Antibacterial activity against Pseudomonas aeruginosa PA200 assessed as eravacycline MIC by CLSI based broth-microdilution method; type: functional
# Pseudomonas aeruginosa [2] = experiment: Synergistic antibacterial activity against Pseudomonas aeruginosa PA114228 in presence of eravacycline by checkerboard assay; type: functional
# Pseudomonas aeruginosa [3] = experiment: Antibacterial activity against Pseudomonas aeruginosa PA200 assessed as tigecycline MIC by CLSI based broth-microdilution method; type: functional
# Pseudomonas aeruginosa [4] = experiment: Antibacterial activity against Pseudomonas aeruginosa PA262 assessed as minocycline MIC by CLSI based broth-microdilution method; type: functional
# Escherichia = experiment: Synergistic antibacterial activity against Escherichia 94474 assessed as fold change in minocycline MIC by CLSI based broth-microdilution method relative to minocycline alone; type: functional
# Summary of the method: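 Checkerboard combination assay against E. coli EC107115 (MDR) and EC94474 (colistin-resistant), run in biological duplicates; the fold change is the tetracycline MIC in combination relative to its MIC alone.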
# Pseudomonas aeruginosa [5] = experiment: Synergistic antibacterial activity against Pseudomonas aeruginosa PA259 assessed as fold change in minocycline MIC by CLSI based broth-microdilution method relative to minocycline alone; type: functional
# Pseudomonas aeruginosa [6] = experiment: Antibacterial activity against Pseudomonas aeruginosa PA100036 assessed as inhibition of visible bacterial growth by CLSI based broth-microdilution method; type: functional
# Pseudomonas aeruginosa [7] = experiment: Synergistic antibacterial activity against Pseudomonas aeruginosa PA200 assessed as fractional inhibitory concentration index in presence of tigecycline by checkerboard assay; type: functional
# Pseudomonas aeruginosa [8] = experiment: Synergistic antibacterial activity against Pseudomonas aeruginosa PA264 assessed as fold change in eravacycline MIC by CLSI based broth-microdilution method relative to eravacycline alone; type: functional
# Pseudomonas aeruginosa [9] = experiment: Antibacterial activity against Pseudomonas aeruginosa PA259 assessed as doxycycline MIC by CLSI based broth-microdilution method; type: functional
# Pseudomonas aeruginosa [10] = experiment: Antibacterial activity against Pseudomonas aeruginosa PA264 assessed as doxycycline MIC by CLSI based broth-microdilution method; type: functional
# Pseudomonas aeruginosa [11] = experiment: Synergistic antibacterial activity against Pseudomonas aeruginosa PAO1 assessed as fold change in tigecycline MIC by checkerboard analysis relative to Tigecycline alone; type: functional
# Pseudomonas aeruginosa [12] = experiment: Antibacterial activity against Pseudomonas aeruginosa PA095 assessed as doxycycline MIC by CLSI based broth-microdilution method; type: functional
# Pseudomonas aeruginosa [13] = experiment: Antibacterial activity against Pseudomonas aeruginosa PA259 assessed as reduction in bacterial load by time kill assay; type: functional, organism-based
# Pseudomonas aeruginosa [14] = experiment: Synergistic antibacterial activity against Pseudomonas aeruginosa PA101243 assessed as fractional inhibitory concentration index in presence of eravacycline by checkerboard assay; type: functional
# Pseudomonas aeruginosa [15] = experiment: Synergistic antibacterial activity against Pseudomonas aeruginosa PA262 in presence of minocycline by checkerboard assay; type: functional
# Pseudomonas aeruginosa [16] = experiment: Synergistic antibacterial activity against Pseudomonas aeruginosa PA200 assessed as fold change in doxycycline MIC by CLSI based broth-microdilution method relative to doxycycline alone; type: functional
# Pseudomonas aeruginosa [17] = experiment: Synergistic antibacterial activity against Pseudomonas aeruginosa PA100036 assessed as fold change in doxycycline MIC by CLSI based broth-microdilution method relative to doxycycline alone; type: functional
# Pseudomonas aeruginosa [18] = experiment: Synergistic antibacterial activity against Pseudomonas aeruginosa PA264 assessed as fractional inhibitory concentration index in presence of doxycycline by checkerboard assay; type: functional
# Pseudomonas aeruginosa [19] = experiment: Synergistic antibacterial activity against Pseudomonas aeruginosa PA264 assessed as fold change in tigecycline MIC by CLSI based broth-microdilution method relative to tigecycline alone; type: functional
# Pseudomonas aeruginosa [20] = experiment: Antibacterial activity against Pseudomonas aeruginosa PA259 assessed as inhibition of visible bacterial growth by CLSI based broth-microdilution method; type: functional
# Pseudomonas aeruginosa [21] = experiment: Antibacterial activity against Pseudomonas aeruginosa PA101243 assessed as inhibition of visible bacterial growth by CLSI based broth-microdilution method; type: functional
# Pseudomonas aeruginosa [22] = experiment: Synergistic antibacterial activity against Pseudomonas aeruginosa PA114228 assessed as fold change in tigecycline MIC by CLSI based broth-microdilution method relative to tigecycline alone; type: functional
# Pseudomonas aeruginosa [23] = experiment: Synergistic antibacterial activity against Pseudomonas aeruginosa PA095 assessed as fold change in doxycycline MIC by CLSI based broth-microdilution method relative to doxycycline alone; type: functional
# Pseudomonas aeruginosa [24] = experiment: Synergistic antibacterial activity against Pseudomonas aeruginosa PAO1 assessed as fold change in minocycline MIC by checkerboard analysis relative to minocycline alone; type: functional
# Pseudomonas aeruginosa [25] = experiment: Synergistic antibacterial activity against Pseudomonas aeruginosa PAO1 assessed as fold change in doxycycline MIC by checkerboard analysis relative to doxycycline alone; type: functional
# Pseudomonas aeruginosa [26] = experiment: Antibacterial activity against Pseudomonas aeruginosa PA100036 assessed as tigecycline MIC by CLSI based broth-microdilution method; type: functional
# Pseudomonas aeruginosa [27] = experiment: Synergistic antibacterial activity against Pseudomonas aeruginosa PA262 assessed as fractional inhibitory concentration index in presence of tigecycline by checkerboard assay; type: functional
# Pseudomonas aeruginosa [28] = experiment: Antibacterial activity against Pseudomonas aeruginosa PA095 assessed as inhibition of visible bacterial growth by CLSI based broth-microdilution method; type: functional
# Pseudomonas aeruginosa [29] = experiment: Antibacterial activity against Pseudomonas aeruginosa PA095 assessed as minocycline MIC by CLSI based broth-microdilution method; type: functional
# Pseudomonas aeruginosa [30] = experiment: Synergistic antibacterial activity against Pseudomonas aeruginosa PA101243 in presence of doxycycline by checkerboard assay; type: functional
# Pseudomonas aeruginosa [31] = experiment: Synergistic antibacterial activity against Pseudomonas aeruginosa PA100036 assessed as fractional inhibitory concentration index in presence of doxycycline by checkerboard assay; type: functional
# Pseudomonas aeruginosa [32] = experiment: Synergistic antibacterial activity against Pseudomonas aeruginosa PA095 assessed as fold change in tigecycline MIC by CLSI based broth-microdilution method relative to tigecycline alone; type: functional
# Pseudomonas aeruginosa [33] = experiment: Synergistic antibacterial activity against Pseudomonas aeruginosa PA262 in presence of eravacycline by checkerboard assay; type: functional
# Pseudomonas aeruginosa [34] = experiment: Antibacterial activity against Pseudomonas aeruginosa PA200 assessed as minocycline MIC by CLSI based broth-microdilution method; type: functional
# Pseudomonas aeruginosa [35] = experiment: Synergistic antibacterial activity against Pseudomonas aeruginosa PA095 assessed as fractional inhibitory concentration index in presence of eravacycline by checkerboard assay; type: functional
# Pseudomonas aeruginosa [36] = experiment: Synergistic antibacterial activity against Pseudomonas aeruginosa PA264 in presence of tigecycline by checkerboard assay; type: functional
# Pseudomonas aeruginosa [37] = experiment: Synergistic antibacterial activity against Pseudomonas aeruginosa PAO1 assessed as fold change in eravacycline MIC by checkerboard analysis relative to eravacycline alone; type: functional
# Pseudomonas aeruginosa [38] = experiment: Antibacterial activity against Pseudomonas aeruginosa PA264 assessed as eravacycline MIC by CLSI based broth-microdilution method; type: functional
# Pseudomonas aeruginosa [39] = experiment: Synergistic antibacterial activity against Pseudomonas aeruginosa PA264 assessed as fold change in minocycline MIC by CLSI based broth-microdilution method relative to minocycline alone; type: functional
# Pseudomonas aeruginosa [40] = experiment: Synergistic antibacterial activity against Pseudomonas aeruginosa PA200 in presence of doxycycline by checkerboard assay; type: functional
# Pseudomonas aeruginosa [41] = experiment: Synergistic antibacterial activity against Pseudomonas aeruginosa PA114228 in presence of minocycline by checkerboard assay; type: functional
# Pseudomonas aeruginosa [42] = experiment: Synergistic antibacterial activity against Pseudomonas aeruginosa PA259 assessed as fold change in tigecycline MIC by CLSI based broth-microdilution method relative to tigecycline alone; type: functional
# HepG2 = experiment: Cytotoxicity against human HepG2 cells assessed as inhibition of cell vitality at 162 uM; type: functional; design: scale not given: the % may be the effect or the level left
# Pseudomonas aeruginosa [43] = experiment: Synergistic antibacterial activity against Pseudomonas aeruginosa PA200 in presence of minocycline by checkerboard assay; type: functional
structure (smiles),measurement,setting,value
Cl.Cl.Cl.Cl.Cl.Cl.NC[C@H]1O[C@H](O[C@H]2[C@H](OCCCCCCCCCCCCNC(=O)c3cn(C4CC4)c4cc(N5CCNCC5)c(F)cc4c3=O)[C@@H](O[C@H]3O[C@H](CO)[C@@H](O)[C@H](N)[C@H]3O)[C@H](N)C[C@@H]2N)[C@H](N)C[C@@H]1O,MIC,Pseudomonas aeruginosa [1],0.031 µg/mL
same,MIC,Pseudomonas aeruginosa [2],8 µg/mL
same,MIC,Pseudomonas aeruginosa [3],0.25 µg/mL
same,MIC,Pseudomonas aeruginosa [4],2 µg/mL
same,fold change (FC),Escherichia,8
same,fold change (FC),Pseudomonas aeruginosa [5],512
same,MIC,Pseudomonas aeruginosa [6],> 128 µg/mL
same,fractional inhibitory concentration index (FICI),Pseudomonas aeruginosa [7],0.187
same,fold change (FC),Pseudomonas aeruginosa [8],64
same,MIC,Pseudomonas aeruginosa [9],0.5 µg/mL
same,MIC,Pseudomonas aeruginosa [10],0.5 µg/mL
same,fold change (FC),Pseudomonas aeruginosa [11],64
same,MIC,Pseudomonas aeruginosa [12],4 µg/mL
same,AC30,Pseudomonas aeruginosa [13],Active
same,fractional inhibitory concentration index (FICI),Pseudomonas aeruginosa [14],0.625
same,MIC,Pseudomonas aeruginosa [15],8 µg/mL
same,fold change (FC),Pseudomonas aeruginosa [16],64
same,fold change (FC),Pseudomonas aeruginosa [17],128
same,fractional inhibitory concentration index (FICI),Pseudomonas aeruginosa [18],0.015
same,fold change (FC),Pseudomonas aeruginosa [19],32
same,MIC,Pseudomonas aeruginosa [20],> 128 µg/mL
same,MIC,Pseudomonas aeruginosa [21],> 128 µg/mL
same,fold change (FC),Pseudomonas aeruginosa [22],128
same,fold change (FC),Pseudomonas aeruginosa [23],16
same,fold change (FC),Pseudomonas aeruginosa [24],64
same,fold change (FC),Pseudomonas aeruginosa [25],64
same,MIC,Pseudomonas aeruginosa [26],0.5 µg/mL
same,fractional inhibitory concentration index (FICI),Pseudomonas aeruginosa [27],0.008
same,MIC,Pseudomonas aeruginosa [28],8 µg/mL
same,MIC,Pseudomonas aeruginosa [29],1 µg/mL
same,MIC,Pseudomonas aeruginosa [30],8 µg/mL
same,fractional inhibitory concentration index (FICI),Pseudomonas aeruginosa [31],0.004
same,fold change (FC),Pseudomonas aeruginosa [32],2
same,MIC,Pseudomonas aeruginosa [33],8 µg/mL
same,MIC,Pseudomonas aeruginosa [34],1 µg/mL
same,fractional inhibitory concentration index (FICI),Pseudomonas aeruginosa [35],0.265
same,MIC,Pseudomonas aeruginosa [36],8 µg/mL
same,fold change (FC),Pseudomonas aeruginosa [37],64
same,MIC,Pseudomonas aeruginosa [38],0.125 µg/mL
same,fold change (FC),Pseudomonas aeruginosa [39],128
same,MIC,Pseudomonas aeruginosa [40],8 µg/mL
same,MIC,Pseudomonas aeruginosa [41],8 µg/mL
same,fold change (FC),Pseudomonas aeruginosa [42],128
same,Activity,HepG2,40%
same,MIC,Pseudomonas aeruginosa [43],8 µg/mL
